In article PMC4804314 (Pharmacology Research & Perspectives, 2016):
Read-outs that look alike come from different tables or passages of the source. Marks after values point to notes of the source that are not given here.

Columns and labels:
[1] = Metabolite profiling of mouse plasma, urine and feces by radio-HPLC; assay type: in vivo, mouse (NMRI); details: for dose excreted: NMRI, mouse
How it was run: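 Mouse samples after i.v. [14C]-test compound, 2.5 mg/kg. Plasma at 0.1 and 0.25 h was extracted twice with ethanol. Fecal precipitates were sonicated with ethanol at 40°C/2 h, and unextracted residue was combusted. Extracts ran on isocratic radio-HPLC: acetonitrile/0.05 mol/L ammonium acetate pH 4 (19/80, v/v), RP8e column, 1 mL/min, UV 230 nm plus radiodetector. Excreted radioactivity was given as % dose.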

[2] = Excretion of total radioactivity in mouse; assay type: in vivo, mouse (NMRI)
How it was run: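 Male and female NMRI mice got an i.v. bolus of [14C]-test compound, 2.5 mg/kg. Urine and feces were collected 0–8 h, 8–24 h, then every 24 h to 120 h. Urine from timed pooled samples (n = 3) was counted by LSC. Feces were homogenized in water with carboxymethylcellulose, and 1 g aliquots were dried at 60°C/12 h and combusted. Minced carcasses (0.5 g aliquots) and tail segments were combusted for residual radioactivity.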

[3] = Plasma pharmacokinetics in Cynomolgus monkey after i.v. bolus; assay type: in vivo, Cynomolgus monkey (Macaca fascicularis)
How it was run: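 Female Cynomolgus monkeys (n = 3), single i.v. bolus of [14C]-test compound. Plasma was sampled predose and at 0.1, 0.5, 1.0, 2, 4, 8, 24 and 48 h. Total radioactivity was read by LSC and parent compound by LC/MS/MS. PK parameters came from noncompartmental analysis as in mouse.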

[4] = Excretion of total radioactivity in monkey; assay type: in vivo, Cynomolgus monkey (Macaca fascicularis)
How it was run: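 Female Cynomolgus monkeys (n = 3) got a single i.v. bolus of [14C]-test compound, 2.0 mg/kg. Urine and feces were collected 0–8 h, 8–24 h, then in 24-h intervals to 120 h. Both were counted by LSC as in the mouse study, with feces dried and combusted first. Excretion was expressed as % of radioactive dose.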

[5] = Plasma pharmacokinetics in rat after i.v. bolus; assay type: in vivo, Wistar rat; details: for clearance / half-life: in vivo
How it was run: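 Wistar rats, intravenous bolus. Plasma was sampled at 0.1, 0.25, 0.5, 1, 2, 4 and 6 h postadministration.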

[6] = system: sandwich‐cultured hepatocytes; assay: Cytotoxicity test with lactate dehydrogenase; assay type: cell-based; details: 250 μmol/L, up to 24 h
[7] = NADPH-dependent metabolism by mouse liver microsomes; assay type: in vitro ADME; details: mice, 10 and 100 µM, up to 6 h
human hepatocytes = assay: Metabolism in cultured human hepatocytes; assay type: in vitro ADME; details: 1 and 10 µg/mL, up to 24 h
[8] = Distribution of radioactivity in pigmented mice; assay type: in vivo; details: eyes and skin
[9] = ref Becker et al. 2015, cited from earlier work
[10] = cynomolgus monkey, in vivo, iv, 2 mg/kg
[11] = female, cynomolgus monkey, plasma, iv, 2 mg/kg
[12] = human, male, 0–144 h, n = 5, listed as [^14C]‐cilengitide

CC(C)[C@H]1C(=O)N[C@@H](CCCN=C(N)N)C(=O)NCC(=O)N[C@@H](CC(=O)O)C(=O)N[C@H](Cc2ccccc2)C(=O)N1C [cilengitide, cyclo‐(Asp‐D‐Phe‐N‐MeVal‐Arg‐Gly)]
dose excreted ([1]; female, feces): 66.2% | dose excreted ([1]; female, feces, iv, 2.5 mg/kg): 66% | dose excreted ([1]; female, urine, iv, 2.5 mg/kg): 28% | unchanged drug in feces (fecal/biliary secretion) ([1]; male mice): 87.2 % of the administered dose | dose excreted ([1]; male, feces, iv, 2.5 mg/kg): 87% | dose excreted ([1]; male, urine, iv, 2.5 mg/kg): 7% | extent of renal excretion [2]: 10% | half-life ([3]; cynomolgus monkey, in vivo): 75 min | clearance ([3]; cynomolgus monkey, in vivo, Plasma CL, monkey, value used for allometry): 0.29 L/h/kg | AUC [3, 10]: 6.46 µg·h/mL | Vd [3, 10]: 0.35 L/kg | half-life [3, 10]: 66 min | level at 0.1 h [3, 11]: 7.02 µg/mL | level at 0.5 h [3, 11]: 3.4 µg/mL | level at 8 h [3, 11]: 0.0246 µg/mL | clearance as share of hbf ([3]; monkey): 12% | extent of renal excretion [4]: 56% | clearance as share of hepatic blood flow (hbf) [5]: approximately 20% | level at 0.1 h ([5]; Wistar, plasma, iv, 2.5 mg/kg): 5.36 to 5.87 µg/mL | clearance [5]: 0.98 L/h/kg | half-life [5]: 30 min | clearance ([5]; iv, 2.5 mg/kg): ~0.98 L/h/kg | half-life ([5]; iv, 2.5 mg/kg): 14.4 to 30 min | cell toxicity (LDH in cell culture medium) [6]: does not cause cell toxicity | metabolism by liver microsomes [7]: poorly metabolized | metabolism by cultured hepatocytes (human hepatocytes): poorly metabolized | melanin binding [8]: no relevant melanin binding | dose recovered in urine as unchanged drug ([9]; human volunteers): 77.5% | Excretion of radioactivity in feces ([9]; human, male, 0–24 h, n = 5): ∼9.0 % dose | Excretion of radioactivity, total ([9]; human, male, 0–24 h, n = 5): ∼87 % dose | Excretion of radioactivity in feces ([9]; human, male, 0–144 h, n = 5): 15.5 % dose | Excretion of radioactivity in urine ([9]; human, male, 0–144 h, n = 5): 79 % dose | Excretion of radioactivity in feces [9, 12]: 15.5 ^d % dose | Excretion of radioactivity in urine [9, 12]: 79.0 ^d % dose | extent of renal excretion ([9]; human): ~ 80% | components found in human plasma and urine [9]: parent compound was the only component found | renal clearance compared with creatinine clearance of each subject [9]: below the creatinine clearance
